# Reference: ChEMBL document CHEMBL3588826, “Chimeric derivatives of functionalized amino acids and α-aminoamides: compounds with anticonvulsant activity in seizure models and inhibitory actions on central, peripheral, and cardiac isoforms of voltage-gated sodium channels” (Bioorg Med Chem, 2015)
# The source made the active and inactive calls. The calls are words filed in the database; no cut-off is given here.
# Columns and labels:
# [1] = test system: Rattus norvegicus; experiment: Anticonvulsant activity in ip dosed rat assessed as decrease in partial complex or temporal lobe seizures by hippocampal kindeld seizure test; assay type: functional
# [2] = Protective index, ratio of TD50 for neurotoxicity in ip dosed albino Carworth Farms No. 1 mouse to ED50 for anticonvulsant activity in ip dosed MES albino Carworth Farms No. 1 mouse model; assay type: toxicity, organism-based; settings: in vivo, read-out: Ratio TD50/ED50
# Summary of the method: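 Male albino Carworth Farms No. 1 mice were dosed ip. Protective index = TD50/ED50, the ED50 taken from the ip maximal electroshock test.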
# [3] = Protective index, ratio of TD50 for behavioural toxicity in po dosed albino Sprague-Dawley rat to ED50 for anticonvulsant activity in po dosed MES albino Sprague-Dawley rat model; assay type: organism-based; settings: in vivo, read-out: Ratio TD50/ED50
# Summary of the method: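 Male albino Sprague-Dawley rats were dosed ip or orally. Protective index = TD50/ED50, the ED50 taken from maximal electroshock by the same route.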
# [4] = test system: Rattus norvegicus; experiment: Bioavailability in Sprague-Dawley rat at 5 mg/kg, iv and 20 mg/kg, po; assay type: ADME, organism-based; settings: in vivo
# Summary of the method: (§1)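 Pharmacokinetics in Sprague-Dawley rats given a single iv dose of 5 mg/kg or an oral dose of 20 mg/kg.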
# [5] = molecular target: Cytochrome P450 3A4 (Homo sapiens, UniProt P08684); experiment: Inhibition of human CYP3A4 at 10 uM; assay type: ADME
# Summary of the method: (§2)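 Test compound at 10 μM against a human CYP450 panel (CYP1A2, 2B6, 2C8, 2C9, 2C19, 2D6, 3A4/5). Direct inhibition was measured, and time-dependent inhibition was measured after a 30-min preincubation.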
# [6] = Inhibition of voltage-gated sodium channel in mouse CAD cells assessed as transition of channels to slow-inactivated state measured at +20 mV by whole cell patch-clamp electrophysiology; assay type: cell-based
# Summary of the method: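 CAD cells were grown in Ham's F12/DMEM with 10% FBS at 37 °C and 5% CO2, then recorded by whole-cell voltage clamp at room temperature. A concentration range of compound was tested versus 0.1% DMSO. Slow inactivation was measured at −50 and +20 mV, and IC50 was derived from concentration-response curves.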
# [7] = species on record: Rattus norvegicus; experiment: Effect on steady state fast-inactivation of voltage-gated sodium channel in rat embryonic cortical neurons at 10 uM by whole cell patch-clamp electrophysiology
# Summary of the method: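 Rat embryonic day 19 cortical neurons, cultured 7–10 days, were whole-cell voltage-clamped at room temperature with 1–2 MΩ electrodes, with compound at 10 μM and 0.1% DMSO as control. Fast inactivation: 500 ms prepulses, then a test pulse. Activation: conductance G = I/(Vm − Vrev). V1/2 and k came from Boltzmann fits to individual cells, averaged (mean ± SEM), 5–7 cells per condition.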
# [8] = test system: CAD; experiment: Inhibition of voltage-gated sodium channel in mouse CAD cells assessed as half-maximal voltage for steady state fast-inactivation at 10 uM by whole cell patch-clamp electrophysiology (reference value: -69.1 +/-3.6 mV); assay type: cell-based
# Summary of the method: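 CAD cells, whole-cell voltage clamp at room temperature. Prepulses from −120 to −10 mV in 10 mV steps for 500 ms, then a 0 mV, 20 ms test pulse. V1/2 from single-Boltzmann fits to individual cells, averaged (mean ± SEM). Compared with 0.1% DMSO by Student's t-test.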
# [9] = test system: Rattus norvegicus; experiment: Toxicity in po dosed Sprague-Dawley rat assessed as decrease in spleen weight administered via gavage; assay type: organism-based; settings: in vivo
# Summary of the method: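 Non-GLP 7-day repeated-dose study in female Sprague-Dawley rats given oral gavage at 20, 60 and 180 mg/kg/day. Endpoints were weight bearing, gait coordination, respiratory rate, relative organ weights, clinical chemistry and gross pathology, with NOAEL determined.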
# [10] = test system: Rattus norvegicus; experiment: Toxicity in po dosed Sprague-Dawley rat assessed as adverse effects administered via gavage; assay type: organism-based; settings: in vivo
# Summary of the method: (§3)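 Non-GLP 7-day repeated-dose study in female Sprague-Dawley rats, given by oral gavage at 20, 60 and 180 mg/kg/day. Endpoints: weight bearing, gait coordination, respiratory rate, relative organ weights, clinical chemistry and gross pathology, giving a NOAEL. The ratio divides the NOAEL by the oral MES ED50.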
# [11] = molecular target: Cytochrome P450 2C19 (Homo sapiens, UniProt P33261); experiment: Inhibition of human CYP2C19 at 10 uM; assay type: ADME; summary of the method: as §2
# [12] = Neurotoxicity in ip dosed albino Carworth Farms No. 1 mouse measured at 0.25 hrs by rotarod test; assay type: toxicity, organism-based; settings: in vivo
# [13] = test system: Mus musculus; experiment: Anticonvulsant activity in ip dosed albino Carworth Farms No. 1 mouse measured at 0.25 hrs by 6Hz (32 mA) psychomotor seizure test; assay type: functional; settings: Carworth Farms No. 1, ip
# Summary of the method: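 Screened under the NIH anticonvulsant program in male albino Carworth Farms No. 1 mice (ip) and male albino Sprague-Dawley rats (ip or oral). Protection tested by maximal electroshock or 6 Hz (32 mA) psychomotor stimulation.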
# [14] = molecular target: Sodium channel protein type 1 subunit alpha (Homo sapiens) (UniProt P35498); experiment: Inhibition of human Nav1.1 expressed in HEK293 cells assessed as half-maximal voltage for steady state fast-inactivation at 10 uM by whole cell patch-clamp electrophysiology (reference value: -64.11 +/-3.63 mV); assay type: cell-based
# [15] = molecular target: Sodium channel protein type 1 subunit alpha (Homo sapiens) (UniProt P35498); experiment: Inhibition of human Nav1.1 expressed in HEK293 cells assessed as transition of channels to slow-inactivated state at 10 uM measured at -50 mV by whole cell patch-clamp electrophysiology; assay type: cell-based
# Summary of the method: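 HEK293 cells stably expressing hNav1.1, rNav1.3, hNav1.7 or hNav1.5 were grown in DMEM with 10% FBS. Recordings were whole-cell voltage clamp at room temperature, with 10 μM compound versus 0.1% DMSO. Slow inactivation at −50 mV was calculated as 1 minus normalized peak INa. Nav1.5 used hyperpolarized protocols. Data are from 5–6 cells.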
# [16] = Half life in Sprague-Dawley rat at 5 mg/kg, iv; assay type: ADME, organism-based; settings: in vivo; summary of the method: as §1
# [17] = test system: Rattus norvegicus; experiment: Ratio of NOAEL in Sprague-Dawley rat to ED50 for anticonvulsant activity in po dosed Sprague-Dawley rat by MES test; summary of the method: as §3
# [18] = test system: Rattus norvegicus; experiment: Anticonvulsant activity in ip dosed albino Sprague-Dawley rat measured at 2 hrs by maximal electroshock seizure test; assay type: functional
# Summary of the method: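 Screened under the NIH Anticonvulsant Screening Program in male rodents, with mice and rats dosed ip and rats also dosed po. Maximal electroshock (MES) and 6 Hz (32 mA) psychomotor seizure tests were run.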
# [19] = molecular target: Sodium channel protein type 3 subunit alpha (Rattus norvegicus) (UniProt P08104); experiment: Inhibition of rat Nav1.3 expressed in HEK293 cells assessed as half-maximal voltage for steady state fast-inactivation at 10 uM by whole cell patch-clamp electrophysiology (reference value: -65.44 +/-5.62 mV); assay type: cell-based
# Sodium channel protein type 3 subunit alpha (Rattus norvegicus), sequence (P08104 whole entry): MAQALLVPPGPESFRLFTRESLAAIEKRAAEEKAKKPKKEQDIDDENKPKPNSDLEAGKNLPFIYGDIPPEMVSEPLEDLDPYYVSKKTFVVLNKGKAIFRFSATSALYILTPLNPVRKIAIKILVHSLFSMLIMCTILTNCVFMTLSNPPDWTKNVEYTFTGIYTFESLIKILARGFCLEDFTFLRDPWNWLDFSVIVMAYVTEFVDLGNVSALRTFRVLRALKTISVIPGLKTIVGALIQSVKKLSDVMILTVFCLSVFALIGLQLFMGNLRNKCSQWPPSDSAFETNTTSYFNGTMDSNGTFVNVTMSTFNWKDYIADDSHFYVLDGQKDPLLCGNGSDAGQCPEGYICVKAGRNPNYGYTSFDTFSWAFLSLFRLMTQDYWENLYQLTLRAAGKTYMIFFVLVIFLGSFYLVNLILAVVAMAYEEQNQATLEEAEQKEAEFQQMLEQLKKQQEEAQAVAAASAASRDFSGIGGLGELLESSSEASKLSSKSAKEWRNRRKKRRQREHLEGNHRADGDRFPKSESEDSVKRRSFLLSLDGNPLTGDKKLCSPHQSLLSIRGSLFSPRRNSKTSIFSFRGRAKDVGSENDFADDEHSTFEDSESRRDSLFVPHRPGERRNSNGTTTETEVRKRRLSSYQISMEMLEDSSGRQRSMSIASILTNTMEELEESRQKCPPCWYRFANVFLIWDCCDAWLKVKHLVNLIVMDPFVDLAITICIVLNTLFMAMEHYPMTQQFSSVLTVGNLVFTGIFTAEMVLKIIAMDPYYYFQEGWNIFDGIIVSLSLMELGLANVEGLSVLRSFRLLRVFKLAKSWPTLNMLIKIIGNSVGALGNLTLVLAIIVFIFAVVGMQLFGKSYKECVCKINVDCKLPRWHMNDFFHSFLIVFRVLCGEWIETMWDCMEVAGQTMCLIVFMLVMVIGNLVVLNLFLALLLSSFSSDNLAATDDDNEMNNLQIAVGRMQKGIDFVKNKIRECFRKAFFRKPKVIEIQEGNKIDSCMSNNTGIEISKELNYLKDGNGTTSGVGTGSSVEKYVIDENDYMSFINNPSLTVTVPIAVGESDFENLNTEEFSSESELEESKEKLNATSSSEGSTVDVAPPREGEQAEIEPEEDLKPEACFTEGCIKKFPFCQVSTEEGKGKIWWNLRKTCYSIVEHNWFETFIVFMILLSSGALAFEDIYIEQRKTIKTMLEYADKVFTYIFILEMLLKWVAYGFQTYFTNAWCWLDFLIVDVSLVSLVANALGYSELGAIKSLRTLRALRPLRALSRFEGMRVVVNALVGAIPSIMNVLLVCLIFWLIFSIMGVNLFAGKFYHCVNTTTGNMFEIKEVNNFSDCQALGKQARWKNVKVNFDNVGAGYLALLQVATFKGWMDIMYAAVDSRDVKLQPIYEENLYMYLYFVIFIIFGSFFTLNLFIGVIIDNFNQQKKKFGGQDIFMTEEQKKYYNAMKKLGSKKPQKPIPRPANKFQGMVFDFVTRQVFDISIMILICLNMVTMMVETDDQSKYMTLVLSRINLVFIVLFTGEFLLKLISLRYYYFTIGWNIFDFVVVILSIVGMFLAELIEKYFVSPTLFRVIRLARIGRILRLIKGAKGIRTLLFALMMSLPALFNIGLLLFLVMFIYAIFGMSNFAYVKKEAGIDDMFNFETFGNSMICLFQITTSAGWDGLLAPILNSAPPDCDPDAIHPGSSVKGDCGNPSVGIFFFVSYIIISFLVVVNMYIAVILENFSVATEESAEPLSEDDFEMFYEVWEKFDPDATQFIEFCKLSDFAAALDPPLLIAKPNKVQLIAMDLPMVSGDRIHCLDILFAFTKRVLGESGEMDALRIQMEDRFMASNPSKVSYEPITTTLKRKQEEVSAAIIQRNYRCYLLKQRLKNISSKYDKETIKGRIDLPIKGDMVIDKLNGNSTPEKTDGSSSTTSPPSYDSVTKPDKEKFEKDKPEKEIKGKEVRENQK
# Cytochrome P450 3A4, sequence (P08684 whole entry): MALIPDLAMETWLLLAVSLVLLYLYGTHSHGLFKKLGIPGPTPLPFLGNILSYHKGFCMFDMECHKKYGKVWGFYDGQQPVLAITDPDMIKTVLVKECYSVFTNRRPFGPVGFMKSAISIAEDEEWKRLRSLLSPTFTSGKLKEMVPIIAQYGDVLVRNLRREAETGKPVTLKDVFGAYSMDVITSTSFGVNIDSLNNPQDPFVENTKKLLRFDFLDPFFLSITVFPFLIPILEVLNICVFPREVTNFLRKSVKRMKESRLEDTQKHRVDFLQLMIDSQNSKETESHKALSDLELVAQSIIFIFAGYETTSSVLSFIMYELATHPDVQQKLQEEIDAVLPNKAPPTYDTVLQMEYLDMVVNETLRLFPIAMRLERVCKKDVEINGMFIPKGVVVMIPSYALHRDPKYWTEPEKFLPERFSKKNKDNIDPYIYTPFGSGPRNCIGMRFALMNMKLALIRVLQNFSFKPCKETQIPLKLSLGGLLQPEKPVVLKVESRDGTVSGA
# Cytochrome P450 2C19, sequence (P33261 whole entry): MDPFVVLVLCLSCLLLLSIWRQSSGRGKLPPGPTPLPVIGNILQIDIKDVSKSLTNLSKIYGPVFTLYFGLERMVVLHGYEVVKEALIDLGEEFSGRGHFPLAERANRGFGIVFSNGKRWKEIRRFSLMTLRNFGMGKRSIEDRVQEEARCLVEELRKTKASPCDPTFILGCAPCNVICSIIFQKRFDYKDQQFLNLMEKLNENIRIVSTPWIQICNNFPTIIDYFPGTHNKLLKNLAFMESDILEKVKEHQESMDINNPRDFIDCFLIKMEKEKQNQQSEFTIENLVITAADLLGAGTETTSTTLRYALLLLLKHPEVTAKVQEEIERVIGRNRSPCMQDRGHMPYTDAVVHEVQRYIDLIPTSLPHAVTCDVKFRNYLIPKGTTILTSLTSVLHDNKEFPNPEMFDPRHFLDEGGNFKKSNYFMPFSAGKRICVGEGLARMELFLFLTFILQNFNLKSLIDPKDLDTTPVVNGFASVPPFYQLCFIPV
structure (smiles),measurement,setting,value
COC[C@@H](NC(C)=O)C(=O)NCc1ccc(Oc2cccc(OC(F)(F)F)c2)cc1,ED50,[1],22 mg/kg
same,selectivity ratio,[2],6.2
same,selectivity ratio,[3],29
same,F,[4],92%
same,inhibition (INH),[5],Not Active
same,IC50,[6],640 nM
same,Activity,[7],inactive
same,V1/2,[8],-84.6 mV
same,Activity,[9],Toxic
same,NOAEL,[10],60 mg/kg/day
same,inhibition (INH),[11],Not Active
same,TD50 at 0.25 h,[12],40 mg/kg
same,ED50,[13],15 mg/kg
same,V1/2,[14],-76.7 mV
same,inhibition,[15],Active
same,half-life,[16],1.75 h
same,Ratio,[17],10
same,ED50,[18],5.7 mg/kg
same,V1/2,[19],-72.8 mV
